Experimental data as given in article PMC6800648 (Cell chemical biology, 2019).
Values joined by “and” are separate entries in the source; they are usually repeats but may differ in a detail not shown here. Equal entries are not always repeated. Each block holds one molecule with its values, some of them ahead of it. Numbered stars: 1 amine (or outer) side, 2 acyl side, 3 side chain; on linkers, the order of the positions; unused ones are H or OH. Square brackets hold non-standard residues; d marks the D form. Peptide text beside a SMILES is read from it. * marks the point of attachment. NH(CH2CH2O)11C2H4NHBiotinyl = O=C(CCCC[C@@H]1SC[C@@H]2NC(=O)N[C@@H]21)NCCOCCOCCOCCOCCOCCOCCOCCOCCOCCOCCOCCN*; Lys(Me,2-norbornyl) = CN(CCCC[C@H](N)C(=O)O)C1CC2CCC1C2; X10 = CN(CCCC[C@H](N[*:1])C(=O)[*:2])C1C2CC3CC(C2)CC1C3; Benzoyl(4-tBu) = CC(C)(C)c1ccc(C(=O)*)cc1

Assays:
CBX7 [1] = molecular target: T1, CBX7 (Mus musculus, UniProt Q8VDS3); test: Polycomb in-vivo Assay; assay type: cell-based
T1 sequence (Q8VDS3 2-69 limits assumed): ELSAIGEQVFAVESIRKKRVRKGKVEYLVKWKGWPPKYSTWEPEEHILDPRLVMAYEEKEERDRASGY

CBX7 [2] = molecular target: T2, CBX7 (Mus musculus, UniProt Q8VDS3); assay type: cell-based; conditions: TetOFF reporter cell line; UNC4976 compared to UNC3866 treatment
T2 sequence (Q8VDS3 1-158): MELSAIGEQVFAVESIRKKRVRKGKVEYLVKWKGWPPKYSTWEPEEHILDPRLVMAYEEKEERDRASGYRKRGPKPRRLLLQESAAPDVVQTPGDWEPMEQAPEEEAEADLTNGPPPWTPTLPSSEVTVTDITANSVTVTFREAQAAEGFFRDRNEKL

mESCs = test: CellTiter-Glo viability assay in mESCs; assay type: cell-based, mouse; conditions: 48 hr, at 100 μM
Summary of the method: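 Mouse ES cells, 5,000 per well, exposed in technical triplicate for 48 hr at 37°C to a ten-point three-fold dilution series prepared from 50 mM DMSO stocks (0.2% DMSO final). Media-only wells served as negative controls. After equilibrating at room temperature, CellTiter-Glo was added, with 2 min shaking and 10 min settling, then luminescence read.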

CBX7 chromodomain [3] = molecular target: T3, CBX7 chromodomain (Homo sapiens, UniProt O95931); test: Isothermal titration calorimetry; assay type: binding; conditions: ITC
T3 sequence (O95931 8-62): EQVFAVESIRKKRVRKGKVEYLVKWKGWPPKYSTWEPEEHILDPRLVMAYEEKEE
Summary of the method: (§1)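 ITC at 25 °C in 25 mM Tris-HCl pH 7.5, 150 mM NaCl, 2 mM β-mercaptoethanol. Typically 50 µM chromodomain in cell, 0.5 mM test compound in syringe (10:1 kept). Protein quantified by Edelhoch, compound by mass. One 0.2 µl injection then 26 × 1.5 µl injections at 180 s spacing; first point discarded. Kd from one-site nonlinear least-squares fit.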

CBX2 chromodomain = test: Isothermal titration calorimetry; assay type: binding; conditions: from ITC Kd values
Summary of the method: as §1

CBX6 chromodomain = test: Isothermal titration calorimetry; assay type: binding; conditions: from ITC Kd values
Summary of the method: as §1

CDYL2 chromodomain = test: Isothermal titration calorimetry; assay type: binding; conditions: from ITC Kd values
Summary of the method: as §1

CBX7 and RING1B = molecular target: T4, CBX7 and RING1B (Mus musculus, UniProt Q8VDS3); test: ChIP-qPCR / ChIP-seq in mESCs; assay type: cell-based; conditions: 4 hours, 20 μM
T4 sequence (Q8VDS3 1-158): T2 sequence (Q8VDS3 1-158)
T4 sequence (Q9CQJ4 2-336 partner limits assumed): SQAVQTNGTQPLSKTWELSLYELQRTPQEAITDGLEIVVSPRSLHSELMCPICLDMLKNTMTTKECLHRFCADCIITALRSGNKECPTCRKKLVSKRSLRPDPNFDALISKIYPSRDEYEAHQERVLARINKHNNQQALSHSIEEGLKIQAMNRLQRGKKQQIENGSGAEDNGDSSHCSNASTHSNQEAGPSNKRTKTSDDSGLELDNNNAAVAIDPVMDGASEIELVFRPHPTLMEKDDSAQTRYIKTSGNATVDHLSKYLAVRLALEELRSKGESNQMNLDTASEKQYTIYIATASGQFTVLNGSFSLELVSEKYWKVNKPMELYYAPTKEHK

SUZ12 and H3K27me3 = test: Capture ChIP-seq in mESCs, SUZ12 and H3K27me3; assay type: cell-based, mouse
CBX7 chromodomain [4] = molecular target: T5, CBX7 chromodomain (Homo sapiens, UniProt O95931); test: Fluorescence polarization; assay type: biochemical
T5 sequence (O95931 1-62): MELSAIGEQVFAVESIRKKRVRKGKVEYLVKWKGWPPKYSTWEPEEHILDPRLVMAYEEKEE
Summary of the method: (§2)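 Buffer: 25 mM Tris-HCl pH 7.4, 100 mM NaCl, 0.05% Tween-20, 2 mM DTT; 100 nM FAM-dsDNA or FAM-ANRIL-RNA; 0.2% DMSO; 30 min at RT. Compound titration: eight-point three-fold series from 100 µM with 30 µM CBX7 chromodomain. Ratio mode: CBX7 and test compound co-diluted at fixed 3:1 from 300 µM/100 µM. Polarisation normalised to a no-protein control; α fitted by the Stockton-Ehlert allosteric model.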

CBX7 chromodomain [5] = molecular target: T5, CBX7 chromodomain; test: Fluorescence polarization; assay type: biochemical; remark: listed apart in the source
Summary of the method: as §2

CBX7 chromodomain [6] = molecular target: T5, CBX7 chromodomain; test: Electrophoretic mobility shift assay; assay type: biochemical
Summary of the method: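 Buffer: 25 mM Tris-HCl pH 7.4, 100 mM NaCl, 0.05% Tween-20, 2 mM DTT. Compound runs used 150 µM CBX7 with 100 nM FAM-DNA probe and 50 µM test compound (0.3% DMSO); protein-only runs used a three-fold CBX7 series. Binding 20 min on ice. Native 10% Tris-glycine gel at 100 V, 4°C, 90 min in the dark. FAM fluorescence imaged, then Coomassie-stained.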

Polycomb target genes = test: RT-qPCR mRNA expression in HEK293 cells; assay type: cell-based, human
Summary of the method: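 HEK293 cells were treated with test compounds at 6 µM and 20 µM for 2 days. RNA was reverse-transcribed and Polycomb target transcripts were quantified by qPCR with ~100–150 bp amplicons.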

[7] = test system: 120 purified Kme reader domains; test: Chromatin-associated domain array; assay type: binding; conditions: biotinylated ligand, fluorescently tagged streptavidin visualization
canonical PRC1 complex = test: Chemiprecipitation; assay type: binding, human; conditions: PC3 cell lysates, western blot
Summary of the method: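 PC3 cells in DMEM/F12 plus 10% FBS were grown to 80–90% confluency, trypsinised, PBS-washed twice, and lysed fresh or after flash freezing. Lysates were pulled down with biotinylated test compounds. Beads were boiled in Laemmli buffer at 95 °C for 3 min, with 1% input. Proteins were separated by SDS-PAGE and blotted to PVDF. Primary antibody overnight at 4°C; infrared secondaries (1:10,000).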

[8] = Solubility observed in the Polycomb in-vivo Assay; conditions: above 30 mM in the Polycomb in-vivo Assay
[9] = molecular target: T6, CDYL2 chromodomain (residues 1–75 of NP_689555) (UniProt Q8N8U2 1-75); test: ITC
T6 sequence (looked up): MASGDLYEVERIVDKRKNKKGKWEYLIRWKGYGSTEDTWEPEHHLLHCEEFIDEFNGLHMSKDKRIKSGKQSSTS

[10] = molecular target: T7, CBX2 chromodomain (residues 9–66 of NP_005180) (UniProt Q14781-1 9-66); test: ITC
T7 sequence (looked up): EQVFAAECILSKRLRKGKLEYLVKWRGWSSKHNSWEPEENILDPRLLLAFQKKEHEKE

[11] = molecular target: T8, CBX6 chromodomain (residues 8–65 of NP_055107) (UniProt O95503 8-65); test: ITC
T8 sequence (looked up): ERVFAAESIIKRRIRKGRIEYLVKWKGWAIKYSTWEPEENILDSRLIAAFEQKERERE

CBX7 chromodomain [12] = molecular target: CBX7 chromodomain (UniProt O95931 8-62); test: fluorescence polarization
[13] = 1:3 ratio of compound to protein titration
[14] = Stockton/Ehlert allosteric binding model, 1:3 compound to CBX7, 100 nM FAM-ANRIL-RNA

EC50 (CBX7 [1]): 3210 ± 352 nM
fold more potent than UNC3866 in the CBX7 reporter cell line (CBX7 [1]; EC50 ratio versus UNC3866): ~ 14 fold and 14 fold
derepression of the GFP reporter gene / maintenance of Polycomb silencing (CBX7 [2]): enhanced
affinity for CBX4 and CBX7 compared (CBX7 chromodomain [3]): equipotent affinity
CBX7 and RING1B binding at PRC1 target TSSs (CBX7 and RING1B): substantially reduced
reduction in SUZ12 binding and H3K27me3 (SUZ12 and H3K27me3): only a mild or insignificant reduction
change of fluorescence polarization on compound titration (CBX7 chromodomain [4]; 30 μM CBX7 chromodomain, 100 nM FAM-dsDNA): increased polarization
enhancement in CBX7 affinity for FAM-dsDNA (CBX7 chromodomain [4]; [13]): significant enhancement
allosteric modulator class of oligonucleotide binding (CBX7 chromodomain [4]; FP data fit to the Stockton/Ehlert allosteric binding model): positive allosteric modulator
α (factor of enhancement of CBX7 affinity for the DNA probe) (CBX7 chromodomain [4]; Stockton/Ehlert allosteric binding model, 1:3 compound to CBX7, 100 nM FAM-dsDNA): 4.2
effect on CBX7 binding to FAM-ANRIL-RNA (CBX7 chromodomain [5]; [13]): promoted enhanced CBX7 binding to RNA
α (factor of enhancement of CBX7 affinity for the RNA probe) (CBX7 chromodomain [5]; [14]): 4.0
β (ratio of FP factors between [RNA:CBX7:UNC] and [RNA:CBX7]) (CBX7 chromodomain [5]; [14]): 1.1
binding to CBX7 by Coomassie stain (higher molecular weight band shifts) (CBX7 chromodomain [6]; EMSA gel): showed binding to CBX7
effect on FAM-dsDNA binding to CBX7 (CBX7 chromodomain [6]; EMSA, 150 mM CBX7 and 100 nM FAM-dsDNA probe, 1:3 ratio of compound to CBX7): enhanced FAM-dsDNA binding
Molecule: COC(=O)[C@H](CO)NC(=O)[C@H](CCCCN(C)C1CC2CCC1C2)NC(=O)[C@H](CC(C)C)NC(=O)[C@H](C)NC(=O)[C@H](Cc1ccccc1)NC(=O)c1ccc(C(C)(C)C)cc1 (stereo partly drawn) [UNC4976, methyl N^6-(bicyclo[2.2.1]heptan-2-yl)-N^2-(4-(tert-butyl)benzoyl)-L-phenylalanyl-L-alanyl-L-leucyl-N^6-methyl-L-lysyl-L-serinate] ({Benzoyl(4-tBu)}-FAL[Lys(Me,2-norbornyl)]S-OMe)
mESC viability upon compound treatment (mESCs): weak toxicity
selectivity for CBX4/7 over CBX2 (CBX2 chromodomain): 28 fold
selectivity for CBX4/7 over CBX6 (CBX6 chromodomain): 9 fold
selectivity for CBX4/7 over CDYL2 (CDYL2 chromodomain): 8 fold
effect on transcription of Polycomb target genes (Polycomb target genes; HEK293, 6 μM and 20 μM, 2 days): pronounced increase in transcription
fold higher expression than UNC3866 treatment at the same concentration (Polycomb target genes; HEK293, in some cases): 8 fold

Molecule: CC(C)C[C@H](NC(=O)[C@H](C)NC(=O)[C@H](Cc1ccccc1)NC(=O)c1ccc(C(C)(C)C)cc1)C(=O)N[C@@H](CCCCN(C)C1CC2CCC1C2)C(=O)N[C@@H](CO)C(=O)NCCOCCOCCOCCOCCOCCOCCOCCOCCOCCOCCOCCNC(=O)CCCC[C@@H]1SC[C@@H]2NC(=O)N[C@@H]21 (stereo partly drawn) [UNC5355, N-((2S,5S,8S,11S,14S)-11-(4-(bicyclo[2.2.1]heptan-2-yl(methyl)amino)butyl)-14-(hydroxymethyl)-8-isobutyl-5-methyl-3,6,9,12,15,53-hexaoxo-57-((3aS,4S,6aR)-2-oxohexahydro-1H-thieno[3,4-d]imidazol-4-yl)-1-phenyl-19,22,25,28,31,34,37,40,43,46,49-undecaoxa-4,7,10,13,16,52-hexaazaheptapentacontan-2-yl)-4-(tert-butyl)benzamide] ({Benzoyl(4-tBu)}-FAL[Lys(Me,2-norbornyl)]S-{NH(CH2CH2O)11C2H4NHBiotinyl})
selectivity profile on CADOR microarray [7]: binding interactions were only detected for all five Polycomb CBX chromodomains and a small subset of CDY chromodomains
pulldown of CBX2 and CBX6 (canonical PRC1 complex): not detected
pulldown of canonical PRC1 components (CBX4, CBX7, CBX8, RING1B, BMI1) (canonical PRC1 complex): all five components previously mentioned were similarly pulled down

EC50 (CBX7 [1]): 1020 ± 175 nM
solubility in this assay [8]: markedly poor solubility
Molecule: COC(=O)[C@H](CO)NC(=O)[C@H](CCCCN(C)C1C2CC3CC(C2)CC1C3)NC(=O)[C@H](CC(C)C)NC(=O)[C@H](C)NC(=O)[C@H](Cc1ccccc1)NC(=O)c1ccc(C(C)(C)C)cc1 (stereo partly drawn) [UNC6373, methyl N^6-((1S,3S,5S,7S)-adamantan-2-yl)-N^2-(4-(tert-butyl)benzoyl)-L-phenylalanyl-L-alanyl-L-leucyl-N^6-methyl-L-lysyl-L-serinate] ({Benzoyl(4-tBu)}-FAL[X10]S-OMe)

fold selectivity for CBX4/7 over CDYL2 [9]: 8 fold
fold selectivity for CBX4/7 over CBX2 [10]: 28 fold
fold selectivity for CBX4/7 over CBX6 [11]: 9 fold
B1: UNC4976 (peptide)
peptide: FALKS
modifications: N-terminal 4-(tert-butyl)benzoyl cap on Phe1; Lys4 is N6-(bicyclo[2.2.1]heptan-2-yl)-N6-methyl-L-lysine (N6-methyl-N6-norbornyl lysine); C-terminal methyl ester on Ser5

Molecule: UGGAGUUGCGUUCCA (structured_RNA) [FAM-ANRIL-RNA (ANRIL Loop C) FP probe]
binding signal (CBX7 chromodomain [12]): 4 fold affinity (alpha)
